Reference: ChEMBL document CHEMBL5712890, “Sensitivity and engineered resistance of myeloid leukemia cells to BRD9 inhibition” (Nat Chem Biol, 2016)
Values belong to the compound of their own block, whether it stands above or below them.

Key:
[1] = Antiproliferative activity against mouse RN2 cells transduced with BRD9 assessed as inhibition of cell growth for 7 days by cell titre glo assay (reference value: 0.757 uM); settings: RN2, 168 h
[2] = system: HL-60; experiment: Antiproliferative activity against human HL-60 cells assessed as inhibition of cell growth for 7 days by cell titre glo assay; assay type: functional; settings: HL-60, 168 h, time 7 day
In short: (§1)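 Human cancer cell lines in RPMI-1640 (leukemia) or DMEM (solid) with 10 % FBS, grown 7 days with rising inhibitor concentrations. Proliferation read by CellTiter-Glo, normalized to DMSO control.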

[3] = Antiproliferative activity against mouse RN2 cells transduced with BRD9-BET assessed as inhibition of cell growth for 7 days by cell titre glo assay (reference value: 0.757 uM); settings: RN2, 168 h
[4] = system: Jurkat; experiment: Antiproliferative activity against human Jurkat cells assessed as inhibition of cell growth for 7 days by cell titre glo assay; assay type: functional; settings: 168 h, time 7 day
In short: as §1

[5] = biological target: T1, ATPase family AAA domain-containing protein 2B (Homo sapiens, UniProt Q9ULI0); experiment: Binding affinity to KIAA1240 (unknown origin) assessed as dissociation constant by bromoKdselect analysis
T1 sequence (Q9ULI0 whole entry): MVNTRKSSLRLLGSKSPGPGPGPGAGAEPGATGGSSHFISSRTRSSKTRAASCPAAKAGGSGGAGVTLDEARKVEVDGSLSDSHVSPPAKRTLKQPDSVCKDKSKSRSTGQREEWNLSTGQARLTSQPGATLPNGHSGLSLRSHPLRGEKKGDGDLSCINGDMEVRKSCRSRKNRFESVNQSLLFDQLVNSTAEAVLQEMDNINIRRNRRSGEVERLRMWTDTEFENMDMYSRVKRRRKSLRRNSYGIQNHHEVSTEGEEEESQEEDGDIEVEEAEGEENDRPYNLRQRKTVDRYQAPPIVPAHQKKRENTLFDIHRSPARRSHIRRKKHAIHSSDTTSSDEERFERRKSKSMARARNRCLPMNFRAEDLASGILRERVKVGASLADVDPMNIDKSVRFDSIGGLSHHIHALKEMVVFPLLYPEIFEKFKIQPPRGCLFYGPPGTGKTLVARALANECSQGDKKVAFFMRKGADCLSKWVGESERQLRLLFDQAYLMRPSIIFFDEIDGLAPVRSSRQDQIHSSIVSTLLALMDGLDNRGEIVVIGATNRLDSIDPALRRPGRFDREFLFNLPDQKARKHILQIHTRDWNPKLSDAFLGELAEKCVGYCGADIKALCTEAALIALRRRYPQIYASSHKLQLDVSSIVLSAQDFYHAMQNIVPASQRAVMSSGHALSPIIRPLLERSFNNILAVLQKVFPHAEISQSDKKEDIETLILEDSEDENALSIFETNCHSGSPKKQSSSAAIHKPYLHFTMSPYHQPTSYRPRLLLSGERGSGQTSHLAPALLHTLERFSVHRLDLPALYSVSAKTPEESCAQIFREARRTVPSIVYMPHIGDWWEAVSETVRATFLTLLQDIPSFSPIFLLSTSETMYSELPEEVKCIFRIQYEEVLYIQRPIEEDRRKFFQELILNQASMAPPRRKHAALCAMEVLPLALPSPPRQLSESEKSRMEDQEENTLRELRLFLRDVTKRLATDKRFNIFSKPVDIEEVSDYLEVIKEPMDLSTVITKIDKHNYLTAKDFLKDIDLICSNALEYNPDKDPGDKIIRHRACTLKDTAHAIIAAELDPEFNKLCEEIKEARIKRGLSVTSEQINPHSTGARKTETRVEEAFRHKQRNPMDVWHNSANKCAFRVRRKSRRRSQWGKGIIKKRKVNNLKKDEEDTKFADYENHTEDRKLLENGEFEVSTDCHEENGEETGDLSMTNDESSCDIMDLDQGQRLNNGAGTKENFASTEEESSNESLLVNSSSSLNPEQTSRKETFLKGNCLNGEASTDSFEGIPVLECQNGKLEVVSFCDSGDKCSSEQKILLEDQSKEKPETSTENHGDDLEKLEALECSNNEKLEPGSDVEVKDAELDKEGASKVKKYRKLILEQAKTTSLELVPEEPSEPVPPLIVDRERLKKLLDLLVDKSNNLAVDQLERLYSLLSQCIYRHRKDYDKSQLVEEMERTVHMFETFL

[6] = Antiproliferative activity against mouse RN2 cells assessed as inhibition of cell growth for 7 days by cell titre glo assay; settings: RN2, 168 h
[7] = Antiproliferative activity against mouse RN2 cells transduced with BRD9-BET assessed as inhibition of cell growth for 7 days by cell titre glo assay (reference value: 610 nM); settings: RN2, 168 h
[8] = Antiproliferative activity against mouse RN2 cells transduced with BRD9-BET assessed as inhibition of cell growth for 7 days by cell titre glo assay (reference value: 1709 nM); settings: RN2, 168 h
[9] = Antiproliferative activity against mouse RN2 cells transduced with BRD9 assessed as inhibition of cell growth for 7 days by cell titre glo assay (reference value: 1709 nM); settings: RN2, 168 h
[10] = Antiproliferative activity against mouse RN2 cells transduced with BRD9-BET assessed as inhibition of cell growth for 7 days by cell titre glo assay (reference value: 323 nM); settings: RN2, 168 h
[11] = Antiproliferative activity against mouse RN2 cells transduced with BRD9 assessed as inhibition of cell growth for 7 days by cell titre glo assay (reference value: 323 nM); settings: RN2, 168 h
[12] = Antiproliferative activity against mouse RN2 cells transduced with BRD9 assessed as inhibition of cell growth for 7 days by cell titre glo assay (reference value: 6.144 uM); settings: RN2, 168 h
[13] = Antiproliferative activity against mouse RN2 cells transduced with BRD9-BET assessed as inhibition of cell growth for 7 days by cell titre glo assay (reference value: 6.144 uM); settings: RN2, 168 h
[14] = Antiproliferative activity against mouse RN2 cells transduced with EZH2 harboring SET domain of EZH1 assessed as inhibition of cell growth for 7 days by cell titre glo assay (reference value: 5.1 uM); settings: RN2, 168 h
[15] = Antiproliferative activity against mouse RN2 cells transduced with wild type EZH2 assessed as inhibition of cell growth for 7 days by cell titre glo assay (reference value: 5.1 uM); settings: RN2, 168 h

GI50 [2]: 0.433 µM
GI50 [4]: 3.64 µM
Structure (SMILES): CCn1cc(-c2cccc(C(F)(F)F)c2)c2sc(C(=N)NC3CCS(=O)(=O)CC3)cc2c1=O
GI50 [1]: 1.25 µM
GI50 [3]: 2.69 µM

Kd [5]: 1 µM
Structure (SMILES): COc1cc(-c2cn(C)c(=O)c3cnccc23)cc(OC)c1CN(C)C
GI50 [6]: 0.476 µM
GI50 [7]: > 10 µM

Structure (SMILES): COc1cc(-c2cc(C)c(=O)n(C)c2C)cc(OC)c1CN(C)C
GI50 [8]: > 10 µM
GI50 [9]: 1.03 µM

Structure (SMILES): COc1cc(-c2cn(C)c(=O)c3ccccc23)cc(OC)c1CN(C)C
GI50 [10]: 4.48 µM
GI50 [11]: 0.16 µM

GI50 [2]: 5.03 µM
GI50 [4]: 10.5 µM
Structure (SMILES): Cc1cc(=O)n(C)c2cc(N3C(=O)CC[C@H](NS(=O)(=O)CC(C)C)[C@H]3c3ccc(Cl)cc3)ccc12
GI50 [12]: 6.87 µM
GI50 [13]: 9.38 µM

Structure (SMILES): CC[C@H](C)n1cc(C)c2c(C(=O)NCc3c(C)cc(C)[nH]c3=O)cc(-c3ccc(N4CCNCC4)nc3)cc21 [GSK2816126]
GI50 [14]: > 10 µM
GI50 [15]: 6.2 µM
